The test system of one test is DU-145 cells. Put plainly: Growth inhibition of DU-145 prostate cancer cells. The class given is cell-based. The settings on record: read-out: IC50, growth inhibition of DU-145 cells; human prostate cancer cell line DU-145.
The next test concerns the target CSNK1D (Homo sapiens, UniProt P48730). As to the kind of experiment: KINOMEscan primary screen binding. The conditions noted are these: 10 μM; lower numbers indicate stronger hits. In outline: (§1)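 Test compound profiled as a single-concentration primary binding screen across a panel of 100 kinases by the KINOMEscan service, at 10 μM. Binding interactions were reported as % Ctrl, with lower values indicating stronger hits. A selectivity score, S(35), was also calculated across the panel.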

The target of a further test is Pim3 (Homo sapiens, UniProt Q86V86). As to the kind of experiment: KINOMEscan primary screen binding. The conditions noted are these: 10 μM; lower numbers indicate stronger hits. The method, boiled down:
as §1

The next test has as its system panel of 100 kinases. Put plainly: KINOMEscan selectivity over kinase panel. The class given is binding. The settings on record: KINOMEscan panel of 100 kinases, 10 μM.
The target in another test is Pim1 (Homo sapiens, UniProt P11309). As to the kind of experiment: KINOMEscan primary screen binding. The conditions noted are these: 10 μM; lower numbers indicate stronger hits. The method, boiled down: as §1
Chain of Pim1 (P11309 whole entry): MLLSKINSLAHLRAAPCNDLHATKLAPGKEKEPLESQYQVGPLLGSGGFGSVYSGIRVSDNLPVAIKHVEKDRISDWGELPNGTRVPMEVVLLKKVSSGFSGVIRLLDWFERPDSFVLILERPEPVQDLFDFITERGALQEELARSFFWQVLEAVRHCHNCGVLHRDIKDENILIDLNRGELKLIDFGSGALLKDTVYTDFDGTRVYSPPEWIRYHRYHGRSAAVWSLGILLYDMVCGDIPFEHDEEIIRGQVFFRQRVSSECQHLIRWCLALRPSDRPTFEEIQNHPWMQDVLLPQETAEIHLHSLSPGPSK

Chain of CSNK1D (P48730 whole entry): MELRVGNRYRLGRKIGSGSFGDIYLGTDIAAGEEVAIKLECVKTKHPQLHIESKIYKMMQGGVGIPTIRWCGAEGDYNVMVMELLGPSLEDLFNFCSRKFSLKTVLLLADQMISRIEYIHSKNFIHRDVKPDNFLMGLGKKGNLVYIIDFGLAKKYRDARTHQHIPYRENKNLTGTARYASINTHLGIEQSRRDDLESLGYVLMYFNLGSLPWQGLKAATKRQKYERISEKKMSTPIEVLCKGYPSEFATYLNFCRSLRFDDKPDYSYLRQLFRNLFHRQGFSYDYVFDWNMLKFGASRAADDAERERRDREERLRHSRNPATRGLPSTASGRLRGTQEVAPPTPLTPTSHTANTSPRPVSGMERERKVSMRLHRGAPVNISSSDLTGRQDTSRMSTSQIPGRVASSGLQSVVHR

The term IC50 denotes the midpoint of a concentration-inhibition curve. Turning to `CC(C)(C)OC1CC(O)CC2C(=O)c3c(O)ccc(O)c3C(=O)C12` (stereo not drawn) [Compound 9], the IC50 in the test on DU-145 cells was found to be 2.02 µM.
Same read-out and setting: the value for `CC(C)C(C)OC1CC(=O)CC2C(=O)c3c(O)ccc(O)c3C(=O)C12` (stereo not drawn) [Compound 7] was 3.21 µM.
Consider `O=C1C2=C(C(=O)c3c(O)ccc(O)c31)[C@@H](O)[C@@H](O)[C@@H](O)C2` [Compound 4], for which the “% Ctrl CSNK1D” value at CSNK1D is given as 30 % control. Besides, the “% Ctrl Pim3” value on Pim3 is recorded as 36 % control. The “selectivity score S(35)” value with panel of 100 kinases is given as 0.022. Moreover, the “% Ctrl Pim1” value at Pim1 worked out at 34 % control.

(Values after PMC4899092 (Bioorganic & medicinal chemistry letters, 2016).)
